HIV Env fusion: inhibitors of HIV-1 Env-driven cell-cell fusion, primary screen, HeLa-JRFL effector, CEM21 target cells, luciferase. inhibition, % at 12.3 µM. actives 1.1% (n = 360,000). AID 651610, 2012;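 active = mean replicate inhibition score of at least 50 and every replicate individually at or above 50; inconclusive = only one of the two criteria met; inactive = mean below 50 and not all replicates reaching 50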
DENV2 CPE rescue: inhibitors of DENV2 cytopathic effect, primary screen, cell-based, plate reader, single concentration | DENV2-infected cells, cytopathic effect rescue | actives 1.7% (n = 350,000) | CPE inhibition, % at 9.99 µM; in the data active = CPE inhibition above about 20%, passing the limit was not always enough; inconclusive = no clear call, values can overlap the other calls; tested in BHK-21 cells
Ecoli rRNA inh: reduced GFP signal of wild-type E. coli, primary screen, bacterial rRNA inhibitor project, GFP/RFP fluorescence, OD600, single point; E. coli WT GFP vs humanized-ribosome RFP mutants, 24 h; hits give low values; DMSO median 0, no signal -100; GFP signal change (wild-type ribosome), % (no concentration beside the values); actives 1.6% (n = 350,000); AID 720706, 2013;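 active = significant combined selectivity score with lowered wild-type GFP, culture density cut under 30%, mutant RFP and density less affected; inactive = any of these conditions unmet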
FN deposition inh: inhibitors of fibronectin matrix deposition, primary screen, AH1F cells, Alexa488-fibronectin fluorescence, plate reader; AH1F fibroblasts, overnight; inhibition, % at 12.6 µM; actives 0.086% (n = 350,000);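 active = mean inhibition across replicates of 30% or more, regardless of how many single replicates reach that level; inconclusive = mean under 30% yet at least half of replicates reach 30%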
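Assay system: AH1F fibroblasts assembling fluorescent fibronectin matrix; Amount: 10000 AH1F cells per well; Buffer or medium: DMEM, 2% serum; Probe or stimulus: Alexa488-fibronectin, 24 nM final in well; Doses: single compound dose, delivered by pin transfer; Incubation: 1 h adhesion, overnight exposure; Measured by: fluorescence 485/525 nm; Read-out: fibronectin deposition inhibition.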
PglD DTNB: C. jejuni PglD acetyltransferase inhibitors, primary screen, biochemical, DTNB colorimetric, single point; AID 602405, 2012; purified PglD enzyme, DTNB colorimetric CoA detection; inhibition, % at 12.5 µM; actives 0.098% (n = 360,000); in the data active = inhibition above about 16%, passing the limit was not always enough; inconclusive = no clear call, values can overlap the other calls
PGC1a acetyl inh: inhibitors of PGC1a acetylation signal, primary screen, cell-based, U2OS, AlphaScreen, inhibitor mode; AlphaScreen anti-acetyl-lysine; with virally co-expressed GCN5 acetyltransferase; inhibition, % at 15.6 µM; actives 0.17% (n = 350,000); AID 651687, 2012;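 active = every replicate shows inhibition of at least 40%; inconclusive = mean inhibition at least 40% but some replicate below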
Large screens that a line does not name were inactive; ! = a repeat was not active. Most compounds without a hit are left out; they make up all but 3.5% or so of the library.

C/C=C/c1ccc([C@@H]2[C@@H](CO)N3C(=O)CN(C(=O)c4cnccn4)C[C@@H]23)cc1	DENV2 CPE rescue 59 (no result: HIV Env fusion, FN deposition inh, PglD DTNB)
COc1ccc2c3c(n(C)c2c1)[C@@H](CO)NCC31CN(S(=O)(=O)c2ccccc2)C1	none (no result: HIV Env fusion, FN deposition inh, PglD DTNB)
O=C(COC(=O)c1cc(S(=O)(=O)N2CCOCC2)ccc1O)NCc1ccc2c(c1)OCO2	HIV Env fusion 81.7 (no result: PGC1a acetyl inh)
Cc1cccc(OCCNc2cc(N3CCN(C)CC3)ccc2[N+](=O)[O-])c1	none (no result: HIV Env fusion, DENV2 CPE rescue, Ecoli rRNA inh, FN deposition inh)
Cc1ccc2nc3n(c(=O)c2c1)-c1cc(Cl)ccc1C(=O)NC3Cc1ccc(O)cc1 (stereo not given)	none (no result: DENV2 CPE rescue, PglD DTNB, PGC1a acetyl inh)
COc1cccc(/C=N/Nc2ccc(C(=O)O)cc2)c1O	HIV Env fusion 86 (no result: PglD DTNB)
COc1ccc2c3c(n(C)c2c1)[C@H](CO)N(C(C)=O)CC31CCN(Cc2cncnc2)CC1	none (no result: HIV Env fusion, DENV2 CPE rescue, FN deposition inh, PglD DTNB, PGC1a acetyl inh)
O=C(c1ccccc1F)N1CC[C@@H]2[C@H](CO)Nc3ccc(C#Cc4ccc(F)cc4)cc3[C@@H]21	DENV2 CPE rescue 26 (no result: HIV Env fusion)
Cc1ccccc1S(=O)(=O)N1CCCCN2[C@H](C1)[C@H](c1ccc(-c3cncnc3)cc1)[C@@H]2CO	none (no result: HIV Env fusion, FN deposition inh)
C[C@@H]1CN([C@@H](C)CO)C(=O)c2cc(-c3ccc(F)cc3)cnc2O[C@@H]1CN(C)C(=O)Nc1ccccc1F	none
Nc1ccc(C(=O)Nc2ccc3nc(-c4ccncc4)[nH]c3c2)cc1	Ecoli rRNA inh -33 (no result: PglD DTNB)
Cc1ccc(S(=O)(=O)Nc2ccc3c(c2)C(=O)N([C@H](C)CO)C[C@@H](C)[C@H](CN(C)C)OCCCC[C@@H](C)O3)cc1	none
C[C@H](CO)N1C[C@H](C)[C@H](CN(C)CC2CC2)Oc2ccc(NC(=O)Nc3ccc(F)cc3)cc2CC1=O	HIV Env fusion inconclusive, DENV2 CPE rescue 42 (no result: Ecoli rRNA inh, FN deposition inh)
CO[C@H]1CN(C)C(=O)c2cc(NS(=O)(=O)c3ccccc3C)ccc2OC[C@H](C)N(S(C)(=O)=O)C[C@H]1C	none
CCC(=O)N(C)C[C@@H]1Oc2cc(C#C[C@H](C)O)ccc2S(=O)(=O)N([C@H](C)CO)C[C@H]1C	none
Cc1nc2ncnn2c(N2CCN(c3cccc(C(F)(F)F)c3)CC2)c1C	HIV Env fusion 60 (no result: DENV2 CPE rescue, Ecoli rRNA inh, FN deposition inh, PGC1a acetyl inh)
O=C(Cn1c(=O)n(CC2CCCO2)c(=O)c2ccccc21)c1ccc(Cl)c(Cl)c1 (stereo not given)	HIV Env fusion 58 (no result: DENV2 CPE rescue, Ecoli rRNA inh)
O=S(=O)(c1ccccc1)N1CC[C@@H]2[C@H]1c1cc(C#CC3CCCCC3)ccc1N[C@@H]2CO	DENV2 CPE rescue 28 (no result: HIV Env fusion, PglD DTNB)
C#Cc1ccc([C@@H]2C=C(C(=O)NCc3nc4ccccc4[nH]3)O[C@H](OCC)[C@H]2CCCO)cc1	DENV2 CPE rescue 22! (no result: PGC1a acetyl inh)
O=C(c1ccc(-c2ccccc2)c(F)c1)C1CCCN(CCCn2cccn2)C1 (stereo not given)	Ecoli rRNA inh -22.2
C[C@@H]1CN([C@@H](C)CO)C(=O)c2cc(C3=CCCCC3)cnc2O[C@H]1CN(C)C(=O)c1cccnc1	none (no result: FN deposition inh)
Cc1noc(C)c1NC(=O)N(C)C[C@H]1Oc2ccc(NC(=O)CCCCCC(=O)Nc3ccccc3N)cc2C(=O)N([C@H](C)CO)C[C@H]1C	none (no result: HIV Env fusion, FN deposition inh)
CCCCCC(=O)NC1CCCCN(C)C1=O (stereo not given)	DENV2 CPE rescue 76 (no result: PglD DTNB, PGC1a acetyl inh)
COc1ccc([C@H]2CC(=O)C=C(c3ccc(F)cc3OCc3ccccc3)C2)cc1	none
O=C(CC1S/C(=N/N=C/c2c[nH]c3ccccc23)NC1=O)Nc1ccccc1 (stereo not given)	DENV2 CPE rescue 20, PGC1a acetyl inh inconclusive (no result: PglD DTNB)
CN(CC(=O)Nc1c(Cl)cccc1Cl)C(=O)c1ccc(NS(=O)(=O)c2ccc3[nH]c(=O)[nH]c3c2)cc1	DENV2 CPE rescue 40
CC(NC(=S)NC1CCC(C(C)(C)C)CC1)c1ccccc1 (stereo not given)	DENV2 CPE rescue 23
CCC(NS(=O)(=O)c1c(C)[nH]c(=O)[nH]c1=O)C12CC3CC(CC(C3)C1)C2 (stereo not given)	HIV Env fusion 80.1 (no result: DENV2 CPE rescue, Ecoli rRNA inh)
COc1ccc(C(=O)C(CN2CCCC2)c2ccccc2)cc1 (stereo not given)	none (no result: DENV2 CPE rescue, Ecoli rRNA inh)
CCCN1C[C@H](C)[C@@H](OC)CN(C)C(=O)c2ccc(NC(=O)C3CCC3)cc2OC[C@H]1C	none
N=c1c2c(ncn1Cc1ccco1)Oc1ccc3ccccc3c1C2c1ccccc1 (stereo not given)	none (no result: HIV Env fusion, DENV2 CPE rescue, Ecoli rRNA inh, PglD DTNB, PGC1a acetyl inh)
CCCc1cc(C(=O)Nc2cc(OC)ccc2OC)cs1	Ecoli rRNA inh -32 (no result: PGC1a acetyl inh)
O=C(c1ccccc1F)N1CCN(Cc2cccc(Cl)c2)CC1	HIV Env fusion 69 (no result: DENV2 CPE rescue, Ecoli rRNA inh, PGC1a acetyl inh)
COc1ccccc1S(=O)(=O)N[C@H]1CC[C@@H](CCNC(=O)C2CCC2)O[C@H]1CO	none (no result: FN deposition inh)
C[C@@H]1CN([C@H](C)CO)C(=O)c2cccc(NC(=O)NC3CCCCC3)c2O[C@H]1CN(C)CC1CCCCC1	none (no result: FN deposition inh)
O=C(Nc1ccc(F)cc1)N1C[C@@H]2[C@H](c3ccccc31)[C@H](CO)N2C(=O)c1ccncc1	none (no result: HIV Env fusion, DENV2 CPE rescue)
CC(C)C[C@@]12C(=O)N(c3cccc(Cl)c3)C(=O)N1[C@H](c1ccc(Cl)cc1)[C@@H]1C(=O)N(C3CCCCC3)C(=O)[C@@H]12	HIV Env fusion 67.4 (no result: PGC1a acetyl inh)
O=C(OC(C(=O)NCc1ccccc1)c1ccco1)c1ccccc1 (stereo not given)	DENV2 CPE rescue 38 (no result: Ecoli rRNA inh, FN deposition inh)
O=C(c1ccccc1)c1ccc(-c2ccc(O)cc2)cc1	Ecoli rRNA inh -28 (no result: PGC1a acetyl inh)
CCOc1ccc(/C=C/C2=NNC(=O)CC2)cc1	none (no result: PglD DTNB)
C/C=C(/C)C(=O)O[C@@H]1c2c(ccc3ccc(=O)oc23)OC(C)(C)[C@@H]1OC(=O)/C(C)=C\C	DENV2 CPE rescue 26 (no result: PGC1a acetyl inh)
O=C(Nc1nc(-c2ccco2)c(-c2ccco2)s1)c1ccc(F)cc1F	DENV2 CPE rescue 68.2
Cc1ccc(CS(=O)Cc2ccc(C(=O)NC3CCCC(C)C3C)o2)cc1 (stereo not given)	FN deposition inh 30
COc1ccc(Nc2c(-c3cccc(OC)c3)nc3nc(C)cc(C)n23)cc1	none (no result: PglD DTNB, PGC1a acetyl inh)
CN1C(=O)c2cc(NC(=O)NC3CCCC3)ccc2OC[C@@H]2O[C@H](CC(=O)O)CC[C@H]21	DENV2 CPE rescue 57 (no result: HIV Env fusion)
COCC(=O)N1CCCCN2[C@H](C1)[C@H](c1ccc(-c3ccc(F)cc3)cc1)[C@@H]2CO	none (no result: HIV Env fusion, FN deposition inh)
c1ccc(-c2cn(CC3CCCCC3)nn2)cc1	none
Cc1noc(C)c1S(=O)(=O)Nc1ccc2c(c1)C(=O)N([C@H](C)CO)C[C@H](C)[C@@H](CN(C)CC1CC1)OCCCC[C@@H](C)O2	none (no result: FN deposition inh)
COc1cccc(NC(=O)CN(C)C(=O)Cc2ccc3c(c2)OCCO3)c1	DENV2 CPE rescue 42 (no result: PGC1a acetyl inh)
C[C@H]1CN([C@@H](C)CO)S(=O)(=O)c2ccc(C#CCN(C)C)cc2O[C@@H]1CN(C)C(=O)C1CC1	none (no result: DENV2 CPE rescue, PglD DTNB)
Cc1ccc(Cn2c(=S)[nH]c3ccccc3c2=O)cc1	none
COc1ccc(S(=O)(=O)Nc2cccc3c2O[C@@H](CN(C)C(=O)Nc2ccc4c(c2)OCO4)[C@@H](C)CN([C@H](C)CO)C3=O)cc1	DENV2 CPE rescue 21
O=C(Nc1ccc(Cl)c(Cl)c1)N[C@H]1CC[C@@H](CCn2cc(C3CCCCC3)nn2)O[C@H]1CO	DENV2 CPE rescue inconclusive
C[C@H](CO)N1C[C@H](C)[C@@H](CN(C)Cc2ccc(Cl)c(Cl)c2)Oc2c(NS(=O)(=O)c3ccc(F)cc3)cccc2C1=O	none
CCc1cc(C(=O)c2ccc(OC)cc2)c(NC(=O)COCC(=O)O)s1	none
C[C@@H]1CCCCO[C@@H](CN(C)Cc2ccc(C(F)(F)F)cc2)[C@H](C)CN([C@@H](C)CO)C(=O)c2cc(NC(=O)NC3CCCCC3)ccc2O1	DENV2 CPE rescue inconclusive (no result: FN deposition inh)
